Myeloid diff MLP = compounds promoting myeloid differentiation; ER-HoxA9 myeloid progenitors, lysozyme-GFP differentiation, flow cytometry; calls only at 10 µM; 1% of 360,000 active; AID 624256;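 active = normalized GFP-positive differentiation at or above the plate's own cutoff, the solvent-only control mean plus 3 SD; inconclusive = no clear call, values can overlap the other calls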;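 note: cells exposed to compound for four days before flow analysis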
Vif inh = blocks HIV Vif function; HEK293T cells, Vif self-association by quenched fluorescence, imaging, 24 h; inhibition, % at 7.49 µM; 0.35% of 340,000 active; AID 602346; in the data active = inhibition above about 50%, passing the limit was not always enough; inconclusive = no clear call, values can overlap the other calls; inactive = below about 31%
Casp6 inh = caspase-6 (human) enzyme inhibition; P55212; purified caspase-6, Z-VEID-R110 cleavage fluorescence; inhibition, % at 12.5 µM; 0.53% of 350,000 active;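 active = mean inhibition across replicates at least about 35%, with every replicate also reaching that limit, limit read from the data; inconclusive = only one of the two criteria met; inactive = neither criterion met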
Target sequence (P55212 24-179 limits assumed): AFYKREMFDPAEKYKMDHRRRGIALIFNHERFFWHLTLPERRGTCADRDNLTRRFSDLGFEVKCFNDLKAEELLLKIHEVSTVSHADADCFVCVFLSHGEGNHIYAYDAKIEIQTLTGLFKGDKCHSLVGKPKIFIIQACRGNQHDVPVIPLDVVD
Target sequence (P55212 194-293 limits assumed): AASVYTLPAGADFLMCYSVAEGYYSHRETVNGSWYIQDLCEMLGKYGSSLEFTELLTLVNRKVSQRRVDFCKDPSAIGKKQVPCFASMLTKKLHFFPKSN
T cell HTS = T cell immune modulation candidate; 0.068% of 330,000 active; response (vesicle binding), % at 7 µM; AID 2052; 2C CD8+ T cell-vesicle binding, flow cytometry; active compounds read low;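 active = response, share of CD8 T cells binding vesicles, and their 90th percentile fluorescence all below set limits, cut at about 80% in these data, passing the limit was not always enough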;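 note: values below 100% mean blocked vesicle binding to the CD8+ T cells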
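Assay system – 2C mouse CD8+ T cells · Also added – QL9-loaded Drosophila micro-vesicles · Timing – Cell–vesicle co-incubation 1.5 h at 37 °C, staining 20 min on ice · Signal – flow cytometry of vesicle-bound cells · Measure – percent CD8+ FL2 mean versus row control · Controls – Peptide-free naked vesicles (low) and QL9 vesicles with 0.7% DMSO vehicle (high)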
Hits are given with their value; n = inactive; u = inconclusive; x = no result shown; + = active, no number. Only some compounds are listed: those with a hit (about 1.4% of all), similar ones and a draw of the others.

SMILES | Myeloid diff MLP | Vif inh | Casp6 inh | T cell HTS
O=C1N/C(=C\c2ccc(O)cc2)C(=O)c2ccccc21 | n | n | 83 | n
Nc1nc(Sc2ccc([N+](=O)[O-])c3nonc23)c2[nH]cnc2n1 | x | n | 72 | x
C=C1CCCC2OC(CC3=CC4/C(C)=C/CC(C)CC(/C=C(\C)C(O)C5CC(O)C(O)C(CCC(O)/C=C/C(C)=C/CCC6=NCCC(C3)C64C)O5)OC(=O)CC3OC(C(O)C1)C(O)C3O)CC(O)C2O (configuration not stated) | n | 118.2 | n | x
CC(C)(C)C(=O)/C=c1\s/c(=C\c2ccc(-c3ccc([N+](=O)[O-])cc3)o2)c(=O)n1CC(=O)NC(N)=O | + | x | n | n
C=Cc1c(C)c2cc3[nH]c(cc4nc(cc5nc(cc1[nH]2)C(C)=C5CCC(=O)O)C(CCC(=O)O)=C4C)c(C)c3C=C | n | n | 57 | n
O=C(c1ccc(F)cc1)N1C[C@H]2[C@@H](c3ccccc31)[C@@H](CO)N2Cc1ccc2c(c1)OCO2 | x | x | n | x
COc1ccc(/C(O)=C/c2nc3ccccc3n(-c3ccccc3)c2=O)cc1 | + | n | x | n
COCC(=O)N(C)C[C@H]1Oc2ncc(-c3ccccc3OC)cc2C(=O)N([C@H](C)CO)C[C@@H]1C | x | x | n | x
CC1(C)CN(C2CCCCC2)C(=O)[C@H]1CC(=O)Nc1ccccc1 | n | x | n | x
COc1ccc(-c2csc3ncn(-c4ccccc4)c(=O)c23)cc1OC | n | n | n | n
CN(C)CCCNC(=O)/C(=C/c1ccc(-c2ccc([N+](=O)[O-])cc2)o1)NC(=O)c1ccccc1 | + | n | n | n
CO[C@@H]1CN(C)C(=O)c2cc(NC(=O)C3CC3)ccc2OC[C@@H](C)N(C(=O)c2ccccc2)C[C@@H]1C | x | x | n | x
OCCNc1nc2nonc2nc1NCCO | n | n | n | n
CN1CCN(c2ccc(-c3ccc4ccccc4n3)cc2)CC1 | + | n | n | x
CC(=O)c1c(N2CCN(C)CC2)[nH]c(-c2ccccc2)nc1=S | + | n | x | n
C=C1C(=O)[C@]23C[C@H]1CCC2[C@]1(C)C(=O)CC[C@@](C)(C(=O)O)C1C[C@@H]3O (some centres not stated) | + | n | n | x
Cc1ccc(/C=C2\C(=O)ON=C2c2ccccc2)o1 | n | n | n | n
COc1cccc(NC(=S)NC(=O)/C=C/c2ccco2)c1 | n | 102 | n | n
Cc1cc(C)n2c(NC3CCCCC3)c(-c3ccccn3)nc2n1 | n | x | n | x
O=C(c1nn2c(C(F)(F)F)cc(-c3cccs3)nc2c1Cl)N1CCCc2ccccc21 | + | n | x | n
Cc1ccc(N2CCN(C(=S)c3ccc(N(C)C)cc3)CC2)cc1 | n | 66 | x | n
NC(CCC(=O)NC(CS)C(=O)NCC(=O)O)C(=O)O (configuration not stated) | + | n | n | x
C[C@H]1CN([C@@H](C)CO)C(=O)c2cccc(NS(=O)(=O)c3ccc(Cl)cc3)c2O[C@@H]1CN(C)Cc1ccccc1 | x | x | n | x
CCCCC(=O)NNC(=O)c1c(O)c2ccccc2[nH]c1=O | n | n | n | n
CN(C)c1ccc2c(c1)[C@@H]1C[C@H](CC(=O)NCc3cccc(F)c3)O[C@H](CO)[C@@H]1O2 | x | x | n | x
SMILES | Myeloid diff MLP | Vif inh | Casp6 inh | T cell HTS
CC(C)OC(=O)C(C(=O)C(F)(F)F)c1cc(NS(=O)(=O)c2ccc3ccccc3c2)c2ccccc2c1O (configuration not stated) | + | n | x | n
c1cnc2ccc3ncccc3c2c1 | n | n | n | n
O=C1C=C(N2CCOCC2)c2ccccc2C1=O | u | n | 100 | n
COc1ccc(C2=NS(=O)(=O)N(C)C(C(=O)N3CCc4ccccc4C3)=C2)cc1OC | + | n | n | n
COc1ccccc1N(CC(=O)NCCSCc1ccccc1Cl)S(C)(=O)=O | n | x | 39 | n
C[C@H](CO)N1C[C@H](C)[C@@H](CN(C)CC2CCOCC2)Oc2ncc(C#Cc3ccncc3)cc2C1=O | x | x | n | x
O=C(/C=C/c1ccco1)Nc1cc(Cl)ccc1C(=O)O | n | n | x | n
CN(C)C(=O)C[C@@H]1CC[C@@H]2[C@H](COC[C@H](O)CN2CC2CC2)O1 | x | x | n | x
CC(C)CCNC(=O)NC(=O)COC(=O)/C=C/c1cccc([N+](=O)[O-])c1 | + | n | n | n
COc1ccc(C(=O)C[n+]2cc(Br)cc3ccccc32)cc1[N+](=O)[O-] | n | n | n | n
COc1ccc(-n2c(=O)c(CCC(=O)N3CCN(c4cccc(OC)c4)CC3)nc3ccccc32)cc1 | n | x | n | x
Cc1ccc(NC(=O)CN2C(=O)N/C(=C/c3cc(C)n(-c4cccc(C(=O)O)c4)c3C)C2=O)cc1 | n | n | 71.8 | x
CCC(=O)N[C@@H]1C=C[C@@H](CC(=O)NCc2ccc(OC)cc2)O[C@H]1CO | x | x | n | x
N#CCCN/N=C(/Cc1nc2ccccc2[nH]1)c1cccc(Cl)c1 | + | n | x | n
Cc1ccccc1S(=O)(=O)NCC[C@H]1CC[C@@H](NC(=O)C2CC2)[C@H](CO)O1 | x | x | n | x
O=C(C[C@@H]1CC[C@H](NC(=O)c2ccncc2)[C@@H](CO)O1)NCC1CCCCC1 | x | x | n | x
CC(C)C#Cc1ccc([C@H]2[C@@H](CO)N3C(=O)CN(C(=O)c4ccccn4)C[C@@H]23)cc1 | x | x | n | x
CN1c2ccc(Br)cc2[C@H]2[C@H](CCN2C(=O)C2CCCCC2)[C@H]1CO | x | x | n | x
Clc1cc2c(c(CSc3nc4ccccc4n4cccc34)c1)OCOC2 | n | 76 | n | n
O=C(C[C@H]1CC[C@H]2[C@@H](COC[C@H](O)CN2Cc2nccs2)O1)NCc1ccc(Cl)cc1 | x | x | n | x
COc1ccccc1/C=N\NC(=O)c1ccc(COc2ccc(C)c(C)c2)o1 | + | n | n | n
Cc1ccc(NC(=S)N/N=C2\CCCCC2C)cc1 (configuration not stated) | + | n | n | n
C/C=C/C=C/C(=O)N1CC2(CC(c3cccc(NC(=O)/C=C/C)c3)=NO2)C[C@@H]1C(N)=O (some centres not stated) | n | n | n | n
COc1ccccc1-c1cnc2c(c1)C(=O)N([C@@H](C)CO)C[C@@H](C)[C@H](CN(C)C(C)=O)O2 | x | x | n | x
CCCN(C)C[C@H]1Oc2cc(C#CCC3CCCC3)ccc2S(=O)(=O)N([C@H](C)CO)C[C@@H]1C | x | x | n | x
COC(=O)Cn1cc(/C=C/c2cc[n+](C)cc2)c2ccccc21 | + | n | n | n
Cc1nnc(SCC(=O)N(C2CCCCC2)C2CCS(=O)(=O)C2)n1N (configuration not stated) | n | n | n | n
CC(C)(C)OC(=O)N1CCC(Cc2cc(-c3cccnc3)no2)(C(=O)O)CC1 | + | n | n | x

Compound activity deposited in PubChem BioAssay by several laboratories.
